Entries after “also recorded” stand apart in the source; their conditions may differ.

In one series the test system is CD44 gene. The experiment in a line: Relative gene expression in Notch1 silenced MDA-MB-231 by real-time PCR. The series is classed as cell-based, human. The following applies: MDA-MB-231, 72 h, RT-PCR; AB36_siRNA MR 50, metformin 200 μM; mean of n = 3. (In qPCR the cycle at which signal appears reflects the starting amount.)
For series [1], the system named is MDA-MB-231 cells. As to the kind of experiment: MTT cytotoxicity for IC50 and combination index. The series is classed as cell-based. The note with it: Homo sapiens, MDA-MB-231, 72 h. The method, boiled down:
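MTT viability assay in MDA-MB-231 cells at 72 h. The IC50 of the test compound came from a dose range analysed in CompuSyn. For the combination, five test compound doses (200–450 μM) were paired with a fixed dose of lipopeptide–Notch1 siRNA complex. Combination index was derived by the Chou–Talalay method. Data are mean ± SEM, n = 3.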

In another series the test system is MMP-2 gene. The experiment in a line: Relative gene expression in Notch1 silenced MDA-MB-231 by real-time PCR. Format: cell-based, human. The note with it: MDA-MB-231, 72 h, RT-PCR; AB36_siRNA MR 50, metformin 200 μM; mean of n = 3.
The subject of a further series is CD24 gene. The series is described as above. Format: cell-based, human. The following applies: MDA-MB-231, 72 h, RT-PCR; AB36_siRNA MR 50, metformin 200 μM; mean of n = 3.
The test system of the next series is Erk1 gene. As to the kind of experiment: Gene silencing by real-time PCR. Format: cell-based, human. The note with it: mean ± SEM of three.
The next series relates to Erk2 gene. As to the kind of experiment: Gene silencing by real-time PCR. The following applies: 72 h, MDA-MB-231, MR50, RT-PCR, mean ± SEM of three. The series is classed as cell-based, human.
A further series has as its system Notch1 gene. The experiment in a line: Gene silencing by real-time PCR. Format: cell-based, human. The note with it: 72 h, MDA-MB-231, MR50 (1.25 μM lipopeptide, 25 nM Notch1 siRNA), RT-PCR, mean ± SEM of three.
Series [2] relates to MDA-MB-231 cells. The experiment in a line: Uptake studies by ApoTome microscopy. The series is classed as cell-based, human. The following applies: MR 50, 6 h incubation at 37 °C.
Series [3] deals with MDA-MB-231 cells. The experiment in a line: Cellular uptake by flow cytometry. Format: cell-based, human. The note with it: DY-547 labelled siRNA, MR 50, 1 h incubation. The method, boiled down: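 MDA-MB-231 cells were incubated 1 h with complexes of FAM-labelled lipopeptide (1.25 μM) and DY-547-labelled siRNA (25 nM), MR 50. Complexes were pre-formed by mixing and resting 30 min at room temperature. Uptake was read by flow cytometry in the FITC and PE channels, with single-label complexes used for compensation. Samples were run in duplicate; values are mean ± SEM of two replicates.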
Background: Flow cytometry measures light scatter and fluorescence of single cells or particles in a stream.

The next series relates to HUVEC. As to the kind of experiment: Cellular uptake by flow cytometry. The series is classed as cell-based, human. The following applies: DY-547 labelled siRNA, MR 50, 1 h incubation, hard to transfect primary cells, two replicates.
The subject of another series is trypsin. As to the kind of experiment: Protease stability of lipopeptides. The series is classed as in vitro ADME. The note with it: 0.1 μg trypsin, protocol of ref. 14.
In another series the test system is Notch1 protein. As to the kind of experiment: Immunostaining of Notch1 protein. Format: cell-based, human. The following applies: MDA-MB-231, 72 h, MR50, TRITC signal versus untreated vehicle. The method, boiled down:
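MDA-MB-231 cells were seeded at 14000 per well on etched coverslips and left overnight. They were then transfected with unlabelled lipopeptide (1.25 μM) complexed to Notch1-silencing siRNA (25 nM), MR 50, for 72 h. Untreated cells served as vehicle. Notch1 was detected by immunofluorescence.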

Setting [4] is: 48 h, MDA-MB-231, MR50 (1.25 μM lipopeptide, 25 nM Erk1/2 siRNA), RT-PCR.

What is called IC50 is the concentration that inhibits the measured activity by half. For `CN(C)C(=N)N=C(N)N` [metformin], the “relative expression of the CD44 gene” value with CD44 gene is on record as “did not show any changes”. For the same molecule, in the series with MDA-MB-231 cells [1], the half-maximal inhibitory concentration (IC50) was 374 µM. Further, the “relative expression of the MMP-2 gene” value with MMP-2 gene is given as “did not show any changes”. Further, the “relative expression of the CD24 gene” value in the series with CD24 gene is given as “did not show any changes”.

Turning to “FAM-^γAbu-Arg- Lys-N^ε(stearyl)-Arg-Sar-Arg-Gpn-Arg- Lys-N^ε(stearyl)-Arg-Sar-Arg-NH2 [AB32]”, the “Knockdown percentage, Erk1” value in the series on Erk1 gene (setting [4]) was 51.6 ± 7.4%; in the series on Erk1 gene (72 h, MDA-MB-231, MR50, RT-PCR), 70.6 ± 2.3%. Also, in the series with Erk2 gene, the “Knockdown percentage, Erk2” value turned out to be 60.3 ± 3.2%. Besides, the “Knockdown percentage, Notch1” value with Notch1 gene is 73.1 ± 2.8%.

As to “FAM-γAbu-Arg- C^α-Octylgly -Arg-Sar-Arg-Gly-Arg- Lys-N^ε(D-alpha-Tocopherol succinyl)-Arg-Sar-Arg-NH2 [AB18]”, the “Knockdown percentage, Erk1” value in the series with Erk1 gene (setting [4]) was determined as 62.6 ± 12.5%; in the series on Erk1 gene (72 h, MDA-MB-231, MR50, RT-PCR) it was 89.1 ± 6.3%. Also, in the series on Erk2 gene, the “Knockdown percentage, Erk2” value was 85.9 ± 16.7%. In the series with Notch1 gene, the “Knockdown percentage, Notch1” value is 90.8 ± 3.06%. In the series with MDA-MB-231 cells [2], the “cytosolic distribution of siRNA compared with HiPerFect” value is reported as “higher levels of cytosolic distribution of siRNA”. In the series on MDA-MB-231 cells [3], the “siRNA internalization (ranking among designed lipopeptides)” value is given as “highest siRNA internalization; also recorded: highest level of siRNA”. Besides, the “siRNA internalization relative to HiPerFect_siRNA” value in the series on MDA-MB-231 cells [3] (two replicates) is 1.79 times.

Take “FAM-γAbu-Arg- Lys-N^ε(1-Pyrenebutyryl)-Arg-Sar-Arg-Gly-Arg- Lys-N^ε(1-Pyrenebutyryl)-Arg-Sar-Arg-NH2 [AB17]”: the “Knockdown percentage, Erk1” value with Erk1 gene (setting [4]) came to 67.9 ± 7.6%; in the series with Erk1 gene (72 h, MDA-MB-231, MR50, RT-PCR), 85.9 ± 8.8%. In addition, the “Knockdown percentage, Erk2” value in the series on Erk2 gene came to 75.8 ± 5.1%. For the same molecule, the “Knockdown percentage, Notch1” value in the series on Notch1 gene was determined as 82.5 ± 5.6%.

Turning to “FAM-γAbu-Arg-C^α-Octylgly-Arg-Sar-Arg-Gly-Arg-Lys-N^ε(1-Adamantyl)-Arg-Sar-Arg-NH2 [AB29]”, the “Knockdown percentage, Erk1” value with Erk1 gene (setting [4]) is on record as 52.6 ± 10.2%; with Erk1 gene (72 h, MDA-MB-231, MR50, RT-PCR), 58.8 ± 10.9%. Also, the “Knockdown percentage, Erk2” value in the series with Erk2 gene is recorded as 59.8 ± 7.2%. Further, the “Knockdown percentage, Notch1” value with Notch1 gene was found to be 50.5 ± 7.7%. For the same molecule, in the series with MDA-MB-231 cells [3], the “siRNA internalization (ranking among designed lipopeptides)” value was “much lower efficiency; also recorded: lowest amount of siRNA”.

For “PEG9-Arg- C^α-Octylgly -Arg-Sar-Arg-Gly-Arg-Lys- N^ε(D-alpha-Tocopherol succinyl)-Arg-Sar-Arg-NH2 [AB36]”, the “cellular internalization of siRNA relative to HiPerFect” value in the series with HUVEC is on record as 1.53 times. For the same molecule, in the series on trypsin, the “time at which degradation by trypsin starts” value fell in the range of 1 to 3 h and the “time at which lipopeptide is completely degraded by trypsin” value came to 6 h. Also, the “Notch1 protein expression by immunofluorescence” value in the series on Notch1 protein was “significantly lowered”.

For the molecule “c[-Arg-^DHis-Arg-^DHis-Arg-Lys{Lys(linoleyl)2}-Arg-^DHis-Arg-^DHis-Arg-Glu-]-Lys(FAM)-NH2 (head to tail) [Peptide 6, reference compound]”, the “Knockdown percentage, Erk1” value in the series with Erk1 gene (setting [4]) is reported as 31.2 ± 2.2%; in the series on Erk1 gene (72 h, MDA-MB-231, MR50, RT-PCR), 78.1 ± 2.0%. Moreover, the “Knockdown percentage, Erk2” value in the series with Erk2 gene came out at 71.6 ± 9.4%. The “Knockdown percentage, Notch1” value in the series with Notch1 gene is 80.9 ± 1.6%.

The values are drawn from publication PMC10370593 (Chemical Science, 2023).
